Laboratory results reported in PubChem BioAssay AID1736 (Vanderbilt High Throughput Screening Facility, 2009).
pEC50: −log10 of the molar value. Inconclusive results are not listed. Activity calls are given as the source filed them.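 The calls were made as follows: active = dose curve converging in at least two of three replicates, whether well supported or a less certain trend; inactive = fewer than two replicates with a converged curve.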

target: Solute carrier family 12 member 5 (Homo sapiens) (UniProt Q9H2X9); assay: KCC2 modulator potency by thallium flux, dose response, cell-based, HEK293 KCC2, FluoZin-2 fluorescence (AID 1736)
Sequence (Q9H2X9 whole entry, looked up): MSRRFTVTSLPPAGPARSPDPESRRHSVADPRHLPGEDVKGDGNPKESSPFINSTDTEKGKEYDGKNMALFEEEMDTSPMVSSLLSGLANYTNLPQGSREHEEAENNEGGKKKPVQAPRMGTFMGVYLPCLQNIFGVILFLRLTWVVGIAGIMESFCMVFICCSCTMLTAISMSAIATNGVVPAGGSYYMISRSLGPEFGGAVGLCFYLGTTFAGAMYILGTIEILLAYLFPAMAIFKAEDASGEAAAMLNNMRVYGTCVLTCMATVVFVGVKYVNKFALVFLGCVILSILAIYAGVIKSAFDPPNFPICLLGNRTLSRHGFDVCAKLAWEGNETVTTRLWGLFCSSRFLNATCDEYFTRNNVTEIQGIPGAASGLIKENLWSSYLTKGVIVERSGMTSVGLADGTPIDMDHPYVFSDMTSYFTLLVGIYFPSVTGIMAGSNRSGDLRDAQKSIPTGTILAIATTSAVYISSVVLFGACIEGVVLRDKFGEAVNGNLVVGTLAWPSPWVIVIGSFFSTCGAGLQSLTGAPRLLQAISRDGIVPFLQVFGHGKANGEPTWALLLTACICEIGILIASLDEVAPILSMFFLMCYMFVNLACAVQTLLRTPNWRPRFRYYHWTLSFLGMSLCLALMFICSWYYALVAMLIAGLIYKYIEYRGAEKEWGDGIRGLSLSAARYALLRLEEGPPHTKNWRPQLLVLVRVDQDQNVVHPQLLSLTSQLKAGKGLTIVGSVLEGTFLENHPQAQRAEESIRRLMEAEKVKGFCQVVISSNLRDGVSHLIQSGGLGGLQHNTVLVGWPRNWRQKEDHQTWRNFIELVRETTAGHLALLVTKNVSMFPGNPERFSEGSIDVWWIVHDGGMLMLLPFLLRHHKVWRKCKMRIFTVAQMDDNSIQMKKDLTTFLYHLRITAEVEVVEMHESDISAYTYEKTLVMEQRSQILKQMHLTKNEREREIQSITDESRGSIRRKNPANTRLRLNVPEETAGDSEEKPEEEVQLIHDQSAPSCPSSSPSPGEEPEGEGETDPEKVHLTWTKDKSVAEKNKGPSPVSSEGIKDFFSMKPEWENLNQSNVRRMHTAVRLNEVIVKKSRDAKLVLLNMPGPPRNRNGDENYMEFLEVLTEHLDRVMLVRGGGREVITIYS
In short: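 Material: KCC2-expressing HEK cells; Reagent: thallium-containing stimulus buffer for thallium flux; Read-out: EC50 from normalized 10–20 s fluorescence slope; Compound: 11 points, 3-fold steps from 30 µM; Detection: FluoZin-2 AM fluorescence (0.5 µM dye), 480/540 nm, 1 Hz imaging; Repeats: triplicate, replicates fitted individually.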

pEC50	EC50	Compound
6.37	–	NC(=S)N=Nc1c(O)n(Cc2ccccc2)c2ccccc12
–	inactive	Cc1ccc(/C=C2\SC(=S)N(/N=C/c3cc([N+](=O)[O-])ccc3O)C2=O)o1
–	inactive	O=C(Nn1c(O)c(C=C2N=c3ccccc3=N2)sc1=S)c1ccccc1
–	inactive	Cc1cccc(NC(=S)N=Nc2c(O)n(CN3CCOCC3)c3ccccc23)c1C
–	inactive	N#CC1=C(N)NC(SCc2ccccc2)=C(C#N)C12CCCCC2
6.93	–	O=C(Nn1c(O)c(C=C2N=c3ccccc3=N2)sc1=S)c1ccccc1Cl
6.29	–	COc1ccccc1NC(=S)N=Nc1c(O)[nH]c2ccc(Br)cc12
7.17	–	O=C1C2Sc3[nH]c(=O)sc3C(c3ccccc3)C2C(=O)N1c1ccccc1 (centres undefined)
–	inactive	C/C(=N\NC(=O)c1ccc(Br)cc1)C1C(=O)c2ccccc2C1=O
